pEC50: −log10 of the molar value.
How the values were obtained:
[1] = target: T1, Peroxisome proliferator-activated receptor gamma (Homo sapiens, UniProt P37231); test: Activity against PPAR gamma in human by FRET assay
T1 sequence (P37231 whole entry): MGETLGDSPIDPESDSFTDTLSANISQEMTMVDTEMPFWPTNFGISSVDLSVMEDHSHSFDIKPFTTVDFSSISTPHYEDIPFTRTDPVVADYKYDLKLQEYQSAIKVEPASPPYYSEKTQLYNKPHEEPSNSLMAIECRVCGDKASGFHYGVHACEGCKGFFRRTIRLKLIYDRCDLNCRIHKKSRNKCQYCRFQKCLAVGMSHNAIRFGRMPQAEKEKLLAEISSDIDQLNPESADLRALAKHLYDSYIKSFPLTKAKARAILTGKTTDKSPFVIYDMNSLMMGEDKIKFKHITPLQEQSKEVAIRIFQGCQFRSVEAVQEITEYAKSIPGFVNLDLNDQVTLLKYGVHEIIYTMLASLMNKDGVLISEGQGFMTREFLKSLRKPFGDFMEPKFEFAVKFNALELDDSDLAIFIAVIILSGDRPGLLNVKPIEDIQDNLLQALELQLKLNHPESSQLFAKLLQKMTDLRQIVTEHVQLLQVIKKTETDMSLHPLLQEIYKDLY

[2] = target: T2, Peroxisome proliferator-activated receptor alpha (Homo sapiens, UniProt Q07869); test: Activity against PPAR alpha in human by FRET assay
T2 sequence (Q07869 whole entry): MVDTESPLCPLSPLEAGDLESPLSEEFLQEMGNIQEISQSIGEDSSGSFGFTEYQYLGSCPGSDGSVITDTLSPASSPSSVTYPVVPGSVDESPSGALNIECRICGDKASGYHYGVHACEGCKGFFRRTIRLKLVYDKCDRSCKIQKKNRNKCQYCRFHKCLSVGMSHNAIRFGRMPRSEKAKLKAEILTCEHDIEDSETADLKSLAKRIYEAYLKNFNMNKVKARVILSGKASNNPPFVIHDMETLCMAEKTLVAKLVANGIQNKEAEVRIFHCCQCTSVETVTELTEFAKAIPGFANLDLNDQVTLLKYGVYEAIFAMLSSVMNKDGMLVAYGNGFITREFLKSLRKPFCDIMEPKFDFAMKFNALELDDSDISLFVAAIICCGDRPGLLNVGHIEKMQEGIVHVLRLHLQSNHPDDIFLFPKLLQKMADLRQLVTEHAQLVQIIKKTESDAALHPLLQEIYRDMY
In short: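 Human PPAR-α ligand-binding domain (GST-tagged), incubated with compound, europium-labelled anti-GST antibody, biotinylated CREB-binding protein co-activator and streptavidin-APC. Time-resolved FRET read with excitation at 340 nm and emission at 615 and 640 nm. EC50 taken as the mean of at least three experiments.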

Structure (SMILES)	pEC50 [1]	pEC50 [2]
CCc1oc(-c2ccccc2)nc1CCOc1ccc2c(c1)CCC2C(CC)C(=O)O (stereo unspecified)	7.34	6.45
CC[C@H](C(=O)O)[C@H]1CCc2cc(OCCc3nc(-c4ccccc4)oc3C)ccc21	7.72	7.59
CCC(C(=O)O)C1CCc2cc(OCCn3nc(-c4ccccc4)c4ccccc4c3=O)ccc21 (stereo unspecified)	< 5.00	< 5.00
CC[C@H](C(=O)O)[C@@H]1CCc2cc(OCCc3nc(-c4ccc(F)cc4)oc3C)ccc21	7.34	7.03
CC[C@H](C(=O)O)[C@H]1CCc2cc(OCCc3nc(-c4ccc(C)cc4)oc3C)ccc21	7.08	7.32
CCC(C(=O)O)C1CCc2cc(OCCc3nc(-c4cc5ccccc5s4)oc3C)ccc21 (stereo unspecified)	7.43	6.54
CCC(C(=O)O)C1CCc2cc(OCCc3nc(-c4ccccc4)oc3C)c(Cl)cc21 (stereo unspecified)	6.53	6.90
CCC(C(=O)O)C1CCc2cc(OCCc3nc(-c4ccccc4)oc3C)c(-c3ccccc3)cc21 (stereo unspecified)	6.54	7.24
CCC(C(=O)O)C1CCc2cc(OCCNC(=O)c3ccccc3)ccc21 (stereo unspecified)	< 5.00	< 5.00
CCC(C(=O)O)C1CCc2cc(OCCc3nc(-c4ccccc4)oc3C(C)C)ccc21 (stereo unspecified)	6.46	< 5.00
CC[C@@H](C(=O)O)[C@H]1CCc2cc(OCCc3nc(-c4ccc(Cl)c(Cl)c4)oc3C)ccc21	6.65	7.20
CCCCc1ccc(-c2nc(CCOc3ccc4c(c3)CCC4C(CC)C(=O)O)c(C)o2)cc1 (stereo unspecified)	7.80	7.09
CCC(C(=O)O)C1CCc2cc(OCCc3nc(-c4ccc(C)c(C)c4)oc3C)ccc21 (stereo unspecified)	7.49	7.42
CCC(C(=O)O)C1CCc2cc(OCCc3nc(-c4ccc5ccccc5c4)oc3C)ccc21 (stereo unspecified)	7.80	6.98
CCC(C(=O)O)C1CCc2cc(OCCc3nc(-c4c(F)cccc4F)oc3C)ccc21 (stereo unspecified)	6.43	6.28
CCC(C(=O)O)C1CCc2cc(OCCc3nc(COc4ccc(Cl)cc4)oc3C)ccc21 (stereo unspecified)	6.98	7.28
CC[C@@H](C(=O)O)[C@H]1CCc2cc(OCCc3nc(-c4ccc(F)cc4)oc3C)ccc21	< 5.00	6.06

Structure (SMILES)	pEC50 [1]	pEC50 [2]
CC[C@H](C(=O)O)[C@@H]1CCc2cc(OCCc3nc(-c4ccc(Cl)c(Cl)c4)oc3C)ccc21	7.34	7.24
CC[C@@H](C(=O)O)[C@H]1CCc2cc(OCCc3nc(-c4ccccc4)oc3C)ccc21	6.22	< 5.00
CCC(C(=O)O)C1CCc2cc(OCCc3nc(-c4cc(C(F)(F)F)cc(C(F)(F)F)c4)oc3C)ccc21 (stereo unspecified)	6.61	5.93
CCC(C(=O)O)C1CCc2cc(OCc3ccc(-c4nc(-c5ccccc5)oc4C)cc3)ccc21 (stereo unspecified)	< 5.00	< 5.00
CCC(C(=O)O)C1CCc2cc(OCCc3nc(Cc4ccccc4)oc3C)ccc21 (stereo unspecified)	6.48	6.14
CC[C@@H](C(=O)O)[C@@H]1CCc2cc(OCCc3nc(-c4ccccc4)oc3C)ccc21	7.02	6.46
CCC(C(=O)O)C1CCc2cc(OCc3nc(-c4ccccc4)oc3C(F)(F)F)ccc21 (stereo unspecified)	< 5.00	6.00
CCC(C(=O)O)C1CCc2cc(OCCc3nc(-c4cccc5ccccc45)oc3C)ccc21 (stereo unspecified)	6.95	6.35
CCC(C(=O)O)C1CCc2cc(OCCc3nc(-c4ccc(C(C)C)cc4)oc3C)ccc21 (stereo unspecified)	7.66	6.92
CCC(C(=O)O)C1CCc2cc(OCCc3nc(-c4ccc(-c5ccccc5)cc4)oc3C)ccc21 (stereo unspecified)	7.37	5.48
CCC(C(=O)O)C1CCc2cc(OCCc3nc(-c4ccc(Cl)cc4)oc3C)ccc21 (stereo unspecified)	6.69	7.04
CCC(C(=O)O)C1CCc2cc(OCCc3nc(-c4cccc(F)c4)oc3C)ccc21 (stereo unspecified)	7.21	6.47
CCC(C(=O)O)C1CCc2cc(OCCNC(=O)Nc3ccc(C)cc3)ccc21 (stereo unspecified)	< 5.00	< 5.00
Cc1oc(-c2ccccc2)nc1CCOc1ccc2c(c1)CCC2C(C)C(=O)O (stereo unspecified)	6.98	6.00
CCC(C(=O)O)C1CCc2cc(OCCc3nc(-c4ccccc4C)oc3C)ccc21 (stereo unspecified)	6.82	6.20
CCC(C(=O)O)C1CCc2cc(OCCc3nc(-c4ccc(C(F)(F)F)cc4)oc3C)ccc21 (stereo unspecified)	6.69	7.24

From ChEMBL document CHEMBL1147759, “Substituted indanylacetic acids as PPAR-alpha-gamma activators” (Bioorg Med Chem Lett, 2006)
